≈ marks a conversion by molar mass, not a printed value.
Tests used:
Type in all cases: functional
[1] = tested on: P388; assay: Cytotoxicity against mouse P388 cells after 3 days by MTT assay; conditions: P388, 72 h, read-out: ED50 (the source's name)
Procedure, shortened: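 P-388 cells in Fisher's medium with 10% heat-inactivated FCS at 37 °C, 5% CO2. Cultures set up at 1500 cells/well in 200 µL. Compounds added at eight concentrations in triplicate. After 3 days, cells counted by MTT: formazan dissolved in DMSO, absorbance at 540 nm. ED50 = concentration giving 50% absorbance reduction versus untreated cells.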

[2] = tested on: HT-29; assay: Cytotoxicity against human HT-29 cells after 6 days by MTT assay; conditions: HT-29, 144 h, read-out: ED50 (the source's name)
Procedure, shortened: (§1)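 A549 grown in EMEM with Earle's salts, 0.1 mM nonessential amino acids and 10% heat-inactivated FCS; HT-29 in RPMI 1640 with 10% heat-inactivated FCS; 37 °C, 5% CO2. Seeded 1000 cells/well. Eight concentrations spanning a 128-fold range, triplicate. After 6 days, MTT (1 mg/mL) added for 5 h, formazan dissolved in DMSO, A540. ED50 = 50% absorbance reduction versus untreated cells.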

[3] = tested on: A549; assay: Cytotoxicity against human A549 cells after 6 days by MTT assay; conditions: A549, 144 h, read-out: ED50 (the source's name); procedure, shortened: as §1

CCCCCCCCC/C=C1\C(=O)O[C@@](C)(OC)[C@H]1O [LITSEAKOLIDE E]
EC50 [1]: 2.94 µg/mL (≈ 10.3 µM) | EC50 [2]: 3.69 µg/mL (≈ 13 µM) | EC50 [3]: 4.89 µg/mL (≈ 17.2 µM)

CCCCCCCCC/C=C1/C(=O)O[C@@](C)(OC)[C@@H]1O [LITSEAKOLIDE F]
EC50 [1]: 2.04 µg/mL (≈ 7.17 µM) | EC50 [2]: 4.39 µg/mL (≈ 15.4 µM) | EC50 [3]: 2.01 µg/mL (≈ 7.07 µM)

C=Cc1cc(OC)c2oc(-c3ccc(O)c(OC)c3)cc2c1 [DEHYDROXYMETHYLAILANTHOIDOL]
EC50 [1]: > 50 µg/mL | EC50 [2]: > 50 µg/mL | EC50 [3]: > 50 µg/mL

CO[C@H](C(=O)[C@@H](O)[C@@H](C)O)[C@@H]1Cc2cc3cc(O[C@H]4C[C@@H](O[C@@H]5C[C@@H](O)[C@H](O)[C@@H](C)O5)[C@H](O)[C@@H](C)O4)c(C)c(O)c3c(O)c2C(=O)[C@H]1O[C@H]1C[C@@H](O[C@@H]2C[C@@H](O)[C@@H](O[C@@H]3C[C@](C)(O)[C@H](O)[C@@H](C)O3)[C@@H](C)O2)[C@H](O)[C@@H](C)O1 [PLICAMYCIN]
EC50 [1]: 0.06 µg/mL (≈ 0.0553 µM) | EC50 [2]: 0.08 µg/mL (≈ 0.0737 µM) | EC50 [3]: 0.07 µg/mL (≈ 0.0645 µM)

C=C1OC(=O)/C(=C\CCCCCCCCCCC)[C@@H]1O [ISOLICOMOLIDE D]
EC50 [1]: 2.97 µg/mL (≈ 10.6 µM) | EC50 [2]: 2.11 µg/mL (≈ 7.52 µM) | EC50 [3]: 2.9 µg/mL (≈ 10.3 µM)

CCCCCCCCC/C=C1/C(=O)O[C@@](C)(OC)[C@H]1O [LITSEAKOLIDE D]
EC50 [1]: 1.73 µg/mL (≈ 6.08 µM) | EC50 [2]: 2 µg/mL (≈ 7.03 µM) | EC50 [3]: 2.85 µg/mL (≈ 10 µM)

CCCCCCCCC/C=C1\C(=O)O[C@@](C)(OC)[C@@H]1O [LITSEAKOLIDE G]
EC50 [1]: 0.97 µg/mL (≈ 3.41 µM) | EC50 [2]: 2.73 µg/mL (≈ 9.6 µM) | EC50 [3]: 1.94 µg/mL (≈ 6.82 µM)

— ChEMBL document CHEMBL1156386, “New cytotoxic butanolides from Litsea acutivena” (2001)
